This note sets out measurements from ChEMBL document CHEMBL5678806, “NMS-P937, an orally available, specific small-molecule polo-like kinase 1 inhibitor with antitumor activity in solid and hematologic malignancies” (Mol Cancer Ther, 2012).

Assay [1] can be described thus: Antitumor activity against human Acute myeloid leukemic cell xenografted in nu/nu mouse assessed as increase in median survival time at 75 mg/kg, iv administered for 5 days and measured after 7 days in presence of NMS-P937 (reference value: 34 days). The conditions noted are these: time 5 day. In kind it is functional, Leukemia cell. (Xenograft models place foreign cells or tissue in a host animal.)

Assay [2] in a line: Antitumor activity against human Acute myeloid leukemic cell xenografted in nu/nu mouse assessed as increase in median survival time at 75 mg/kg, iv administered for 5 days and measured after 7 days (reference value: 34 days). The following applies: time 5 day. In kind it is functional, Leukemia cell.
A further assay relates to HT-29. Description: Antitumor activity against human HT-29 cells xenografted in nu/nu mouse assessed as tumor growth inhibition at 45 mg/kg, iv administered for 4 days relative to control. The following applies: HT-29, 96 h, time 4 day, read-out: TGI. In kind it is functional.
Assay [3] addresses Serine/threonine-protein kinase PLK1 (Homo sapiens) (UniProt P53350). Put plainly: Inhibition of PLK1 in human A2780 cells assessed as decreased TCTP phosphorylation on Ser46 by Western blotting analysis. The conditions noted are these: time 1.0 hrs. For orientation: A western blot detects proteins with antibodies after separation by electrophoresis.
Assay [4] concerns A2780. Put plainly: Induction of cell cycle arrest in human A2780 cells assessed as accumulation of cells in G2/M phase by measuring NPM phosphorylation on Thr199 incubated for 24 hrs by Western blotting analysis. Type of assay: functional, cell-based. The following applies: dose 0.02-0.2 µmol/L. In short, it runs like this: (§1)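 A2780 ovarian carcinoma cells treated 24 h with a range of concentrations, with DMSO and nocodazole controls. 20 µg protein extract separated by SDS-PAGE and immunoblotted with chemiluminescent detection. Probed for total and phospho-Thr210 PLK1, phospho-Ser10 histone H3, phospho-Thr199 NPM and phospho-Tyr15 CDK1. Total NPM, tubulin and total CDK1 served as loading controls.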

Assay [5] concerns the target Serine/threonine-protein kinase PLK1 (Homo sapiens) (UniProt P53350). Put plainly: Inhibition of PLK1 in human A2780 cells assessed as increased Histone H3 phosphorylation on Ser10 by Western blotting analysis. In kind it is cell-based.
Assay [6] has the same target. Put plainly: Inhibition of PLK1 in human A2780 cells assessed as increased NPM phosphorylation on Thr199 by Western blotting analysis. Type of assay: cell-based.
Assay [7] relates to A2780. Description: Induction of cell cycle arrest in human A2780 cells assessed as accumulation of cells in G2/M phase by measuring CDK1 phosphorylation on Tyr15 incubated for 24 hrs by Western blotting analysis. In kind it is functional, cell-based. The conditions noted are these: dose 0.02-0.2 µmol/L. Summed up: as §1
For assay [8], the system named is A2780. Put plainly: Induction of cell cycle arrest in human A2780 cells assessed as accumulation of cells in G2/M phase by measuring Histone H3 phosphorylation on Ser10 incubated for 24 hrs by Western blotting analysis. Type of assay: functional, cell-based. The conditions noted are these: dose 0.02-0.2 µmol/L. In short, it runs like this: as §1
In assay [9] the test system is A2780. Description: Induction of cell cycle arrest in human A2780 cells assessed as accumulation of cells in G2/M phase by measuring PLK1 phosphorylation on Thr210 incubated for 24 hrs by Western blotting analysis. Type of assay: functional, cell-based. The conditions noted are these: dose 0.02-0.2 µmol/L. Summed up: as §1
In assay [10] the test system is A2780. Put plainly: Induction of cell cycle arrest in human A2780 cells assessed as accumulation of cells in G2/M phase by measuring upregulated PLK1 expression incubated for 24 hrs by Western blotting analysis. In kind it is functional, cell-based. The following applies: dose 0.02-0.2 µmol/L. In short, it runs like this:
as §1

Structures are written as SMILES. The source made the active and inactive calls. The calls are words filed in the database; no cut-off is given here.

Sequence of Serine/threonine-protein kinase PLK1 (Homo sapiens) (P53350 whole entry): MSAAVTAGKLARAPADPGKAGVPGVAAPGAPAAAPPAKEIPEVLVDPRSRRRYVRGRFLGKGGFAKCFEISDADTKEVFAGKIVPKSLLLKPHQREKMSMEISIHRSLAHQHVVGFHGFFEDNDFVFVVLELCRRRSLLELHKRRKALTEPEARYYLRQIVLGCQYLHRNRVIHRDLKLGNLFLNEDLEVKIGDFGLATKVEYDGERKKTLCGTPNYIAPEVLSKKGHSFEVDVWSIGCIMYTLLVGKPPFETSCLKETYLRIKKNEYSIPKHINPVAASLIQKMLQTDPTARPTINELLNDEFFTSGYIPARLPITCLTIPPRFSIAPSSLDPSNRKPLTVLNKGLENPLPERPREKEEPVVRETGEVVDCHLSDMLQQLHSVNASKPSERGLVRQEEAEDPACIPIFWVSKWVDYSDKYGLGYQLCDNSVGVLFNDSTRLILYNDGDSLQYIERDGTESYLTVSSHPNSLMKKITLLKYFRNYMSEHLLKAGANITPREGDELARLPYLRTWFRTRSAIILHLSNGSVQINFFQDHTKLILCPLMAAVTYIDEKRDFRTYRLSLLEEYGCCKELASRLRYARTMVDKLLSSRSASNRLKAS

Take `CCc1c2c(nc3ccc(OC(=O)N4CCC(N5CCCCC5)CC4)cc13)-c1cc3c(c(=O)n1C2)COC(=O)[C@]3(O)CC` [IRINOTECAN]: the figures for the Time in assay [1] and in assay [2] were 79 days and 67 days, respectively. In addition, the inhibition in vivo at 45 mg/kg with HT-29 turned out to be 64%.

As to `COC(=O)Nc1nc2cc(C(=O)c3cccs3)ccc2[nH]1`, the inhibition entry in assay [3], in assay [5] and in assay [6] was “Active” in each case. The outcome in the assay with A2780 [4], with A2780 [7], in the assay on A2780 [8], in the assay with A2780 [9] and in the assay with A2780 [10] was Active.
